Article PMC4684772 (ACS chemical biology, 2015)
“Also recorded” adds a separate entry of the source.

What was measured:
[1] = tested on: LUSQ cell lines (H157, H2170, H520, H596); test: cell viability; type: cell-based; conditions: for sensitivity regarding viability: H157 and H520 cells, Fig. S4
Outline: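 Four LUSQ lines (H157, H2170, H520, H596) were exposed to the test compound for 72 hours and cell viability was measured. IC50 values for inhibition of viability were derived per line.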

CDK4 = conditions: cited from earlier work; for IC50: read-out: IC50 for CDK4 inhibition
CDK4/cyclin D1 = test: in vitro kinase assays for CDK4/cyclin D1 activity; type: biochemical; conditions: in vitro kinase assay CDK4/cyclin D1
PIK3C3 = PIK3C3 (Homo sapiens, UniProt Q8NEB9); test: in vitro kinase assay; type: biochemical
H157 cells = test: Rb Ser780 phosphorylation immunoblot; type: cell-based; conditions: 1 µM and 5 µM, 4 and 24 hours
H157 and H520 cells [2] = test: pSer473 AKT and pGSK3 Western blots; type: cell-based; conditions: 4 hours
H157 and H520 cells [3] = test: LC3 Western blots; type: cell-based; conditions: 48 hours
autophagic vesicles = test: quantitative analysis of autophagic vesicles by Cyto-ID; type: cell-based; conditions: 3 hour treatment
CDK9 = test: in vitro kinase assay; type: biochemical; conditions: in vitro kinase assays
PIK3CD = test: in vitro kinase assay; type: biochemical; conditions: in vitro kinase assays
CSNK2α2 = test: in vitro kinase assay; type: biochemical; conditions: in vitro kinase assays
PIK3R4 = test: dose-dependent binding competition with soluble drug; conditions: Fig. S3C
TNK1 = test: in vitro kinase assay; type: biochemical; conditions: in vitro kinase assays
AURKA = test: in vitro kinase assay; type: biochemical; conditions: in vitro kinase assays
GAK = test: dose-dependent binding competition with soluble drug; conditions: Fig. S3C

Sequence of PIK3C3 (Q8NEB9 whole entry): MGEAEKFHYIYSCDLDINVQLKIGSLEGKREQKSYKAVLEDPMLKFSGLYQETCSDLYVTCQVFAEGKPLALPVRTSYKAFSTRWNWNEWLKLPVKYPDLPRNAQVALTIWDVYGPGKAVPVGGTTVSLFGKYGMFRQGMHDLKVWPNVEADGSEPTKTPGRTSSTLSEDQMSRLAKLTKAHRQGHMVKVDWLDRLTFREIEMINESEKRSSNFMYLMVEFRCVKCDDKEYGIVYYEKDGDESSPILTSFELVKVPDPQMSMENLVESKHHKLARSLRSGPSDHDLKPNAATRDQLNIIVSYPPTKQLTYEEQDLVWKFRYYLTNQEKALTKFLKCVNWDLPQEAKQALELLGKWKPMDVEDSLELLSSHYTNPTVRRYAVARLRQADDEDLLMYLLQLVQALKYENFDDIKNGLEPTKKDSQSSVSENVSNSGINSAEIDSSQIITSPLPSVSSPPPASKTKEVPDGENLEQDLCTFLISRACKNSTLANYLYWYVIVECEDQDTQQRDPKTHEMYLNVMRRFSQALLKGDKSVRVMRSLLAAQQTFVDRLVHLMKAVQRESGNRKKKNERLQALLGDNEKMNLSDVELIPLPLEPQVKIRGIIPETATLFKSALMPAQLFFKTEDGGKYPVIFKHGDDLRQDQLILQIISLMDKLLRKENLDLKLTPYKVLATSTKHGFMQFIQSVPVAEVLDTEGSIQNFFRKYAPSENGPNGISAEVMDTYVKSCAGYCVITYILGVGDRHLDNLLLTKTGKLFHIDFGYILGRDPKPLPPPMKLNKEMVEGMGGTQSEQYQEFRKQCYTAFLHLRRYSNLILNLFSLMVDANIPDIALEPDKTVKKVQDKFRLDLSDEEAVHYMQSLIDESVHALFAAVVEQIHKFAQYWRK

Structure (SMILES): CCN1CCN(Cc2ccc(Nc3ncc(F)c(-c4cc(F)c5nc(C)n(C(C)C)c5c4)n3)nc2)CC1 [Abemaciclib, abemaciclib]
- effects on viability compared with palbociclib and ribociclib ([1]; LUSQ cell lines, Fig. S1): stronger effects
- fold more potent for CDK4 than palbociclib and ribociclib (CDK4): about 5 fold

Structure (SMILES): Nc1cc(C(F)(F)F)c(-c2cc(N3CCOCC3)nc(N3CCOCC3)n2)cn1 [BKM120]
- sensitivity regarding viability [1]: relative insensitivity

Structure (SMILES): CC[C@H](Nc1ncnc2[nH]cnc12)c1nc2cccc(F)c2c(=O)n1-c1ccccc1 [CAL-101]
- sensitivity regarding viability [1]: relative insensitivity

Structure (SMILES): CN(C)C(=O)c1cc2cnc(Nc3ccc(N4CCN(CCCN)CC4)cn3)nc2n1C1CCCC1 [c-ribociclib]
- CDK4 activity of coupleable analogues (CDK4/cyclin D1): conservation of their CDK4 activity

Structure (SMILES): CC(=O)c1c(C)c2cnc(Nc3ccc(N4CCNCC4)cn3)nc2n(C2CCCC2)c1=O [palbociclib]
- IC50 (PIK3C3): 14800 nM
- inhibition of Rb phosphorylation at S780 (H157 cells): effectively inhibited
- inhibition of phosphorylation of AKT S473 and its downstream target GSK3β (H157 and H520 cells [2]): dose-dependently inhibits
- lipidation of LC3 (LC3-II) (H157 and H520 cells [3]): increased
- number of autophagic vesicles (autophagic vesicles): increased
- validation as target, CDK9 (CDK9): new palbociclib targets
- validation as target, PIK3CD (PIK3CD): relatively weak; also recorded: new palbociclib targets
- validation as target, CSNK2α2 (CSNK2α2): new palbociclib targets
- cellular activity compared with ribociclib ([1]; LUSQ cell lines, 72 hours): somewhat more active
- interaction with PIK3R4 (PIK3R4): potent interactions

Structure (SMILES): CN(C)C(=O)c1cc2cnc(Nc3ccc(N4CCNCC4)cn3)nc2n1C1CCCC1 [ribociclib]
- inhibition of Rb phosphorylation at S780 (H157 cells): effectively inhibited
- validation as target, CDK9 (CDK9): potent
- validation as target, TNK1 (TNK1): potent
- inhibition of AURKA (AURKA): weakly inhibited
- interaction with GAK (GAK): potent interactions
